ChEMBL document CHEMBL1138835, “Inhibitors of multiple mutants of Plasmodium falciparum dihydrofolate reductase and their antimalarial activities” (J Med Chem, 2004)

Experiments:
[1] = target: Bifunctional dihydrofolate reductase-thymidylate synthase (Plasmodium falciparum K1, UniProt P13922, C59R/I164L/S108N); assay: Binding affinity towards mutant dihydrofolate reductase (C59R+S108N+I164L DHFR) of Plasmodium falciparum
[2] = target: Bifunctional dihydrofolate reductase-thymidylate synthase (Plasmodium falciparum K1, UniProt P13922, C59R/N51I/S108N); assay: Binding affinity towards mutant dihydrofolate reductase (N51I+C59R+S108N DHFR) of Plasmodium falciparum
KB [3] = assay: In vitro cytotoxicity against Plasmodium falciparum infected KB cell line; format: functional, cell-based; conditions: Homo sapiens
Method in brief: (§1)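 Cytotoxicity (IC50, μM) run against three mammalian lines: Vero (African green monkey kidney fibroblasts), KB (human epidermoid carcinoma) and BC (human breast cancer). Testing followed the Skehan et al. protocol.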

[4] = target: Bifunctional dihydrofolate reductase-thymidylate synthase (Plasmodium falciparum K1, UniProt P13922); assay: Binding affinity towards wild-type dihydrofolate reductase of Plasmodium falciparum.
BC [5] = assay: Relative antiplasmodial activity to cytotoxicity in Plasmodium falciparum Csl-2 infected BC cells; format: functional
KB [6] = assay: Relative antiplasmodial activity to cytotoxicity in Plasmodium falciparum Csl-2 infected KB cells; format: functional
Vero [7] = assay: Relative antiplasmodial activity to cytotoxicity in Plasmodium falciparum Csl-2 infected Vero cells; format: functional
BC [8] = assay: Relative antiplasmodial activity to cytotoxicity in Plasmodium falciparum TM4/8.2 infected BC cells; format: functional
KB [9] = assay: Relative antiplasmodial activity to cytotoxicity in Plasmodium falciparum TM4/8.2 infected KB cells; format: functional
KB [10] = assay: Relative antiplasmodial activity to cytotoxicity in Plasmodium falciparum V1/S infected KB cells; format: functional
Vero [11] = assay: Relative antiplasmodial activity to cytotoxicity in Plasmodium falciparum V1/S infected Vero cells; format: functional
Vero [12] = assay: Relative antiplasmodial activity to cytotoxicity in Plasmodium falciparum TM4/8.2 infected Vero cells; format: functional
[13] = test system: Bifunctional dihydrofolate reductase-thymidylate synthase (Plasmodium falciparum K1), P13922 [UNDEFINED MUTATION]; assay: Ratio of binding affinity for mutant (C59R+S108N+I164L) to that of wild type dihydrofolate reductase
Method in brief: (§2)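 Each ratio is Ki for the mutant PfDHFR divided by Ki for wild-type PfDHFR. The recombinant enzymes were expressed in E. coli BL21(DE3)pLysS and purified on methotrexate-Sepharose. Ki was derived assuming inhibitors compete with substrate binding.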

[14] = target: Bifunctional dihydrofolate reductase-thymidylate synthase (Plasmodium falciparum K1) (UniProt P13922); assay: Ratio of binding affinity for mutant (N51I+C59R+S108N) to that of wild type dihydrofolate reductase; method in brief: as §2
[15] = test system: Bifunctional dihydrofolate reductase-thymidylate synthase (Plasmodium falciparum K1), P13922 [UNDEFINED MUTATION]; assay: Ratio of binding affinity for mutant (N51I+C59R+S108N+I164L) to that of wild type dihydrofolate reductase; method in brief: as §2
[16] = target: Bifunctional dihydrofolate reductase-thymidylate synthase (Plasmodium falciparum K1, UniProt P13922, C59R/I164L/N51I/S108N); assay: Binding affinity towards mutant dihydrofolate reductase (N51I+C59R+S108N+I164L DHFR) of Plasmodium falciparum
BC [17] = assay: In vitro cytotoxicity against BC cell line.; conditions: Homo sapiens
[18] = target: Bifunctional dihydrofolate reductase-thymidylate synthase (Plasmodium falciparum K1, UniProt P13922, A16V/S108T); assay: Binding affinity towards mutant dihydrofolate reductase (A16V+S108T DHFR) of Plasmodium falciparum.
Vero [19] = assay: In vitro cytotoxicity against Plasmodium falciparum infected vero cell line.; format: functional, cell-based; conditions: Chlorocebus sabaeus; method in brief: as §1
[20] = test system: Bifunctional dihydrofolate reductase-thymidylate synthase (Plasmodium falciparum K1), P13922 [UNDEFINED MUTATION]; assay: Ratio of binding affinity for mutant (A16V+S108T) to that of wild type dihydrofolate reductase; method in brief: as §2

Chain of Bifunctional dihydrofolate reductase-thymidylate synthase (Plasmodium falciparum K1), P13922 [UNDEFINED MUTATION] (P13922 whole entry, looked up, stated change not applied): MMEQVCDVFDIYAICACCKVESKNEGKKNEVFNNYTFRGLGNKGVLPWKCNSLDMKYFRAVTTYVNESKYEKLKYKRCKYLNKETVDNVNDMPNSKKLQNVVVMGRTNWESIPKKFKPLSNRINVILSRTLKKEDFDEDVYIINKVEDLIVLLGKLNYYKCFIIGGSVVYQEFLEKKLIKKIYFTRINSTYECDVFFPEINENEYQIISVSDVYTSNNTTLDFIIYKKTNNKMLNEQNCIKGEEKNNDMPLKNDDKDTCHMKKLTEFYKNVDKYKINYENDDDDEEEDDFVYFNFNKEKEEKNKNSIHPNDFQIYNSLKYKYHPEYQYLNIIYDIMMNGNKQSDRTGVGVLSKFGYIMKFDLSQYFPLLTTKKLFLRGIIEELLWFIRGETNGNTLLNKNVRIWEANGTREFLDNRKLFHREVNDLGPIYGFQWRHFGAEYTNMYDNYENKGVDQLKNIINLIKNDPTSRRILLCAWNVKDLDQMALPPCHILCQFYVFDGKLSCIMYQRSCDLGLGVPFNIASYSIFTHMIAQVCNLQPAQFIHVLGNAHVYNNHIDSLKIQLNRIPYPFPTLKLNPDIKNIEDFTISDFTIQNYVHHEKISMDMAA
Chain of Bifunctional dihydrofolate reductase-thymidylate synthase (Plasmodium falciparum K1, UniProt P13922) (P13922 whole entry): as the sequence (P13922 whole entry, looked up, stated change not applied) above
Chain of Bifunctional dihydrofolate reductase-thymidylate synthase (Plasmodium falciparum K1, UniProt P13922, C59R/I164L/S108N) (P13922 whole entry, looked up, stated change not applied): as above
Chain of Bifunctional dihydrofolate reductase-thymidylate synthase (Plasmodium falciparum K1, UniProt P13922, C59R/N51I/S108N) (P13922 whole entry, looked up, stated change not applied): as above
Chain of Bifunctional dihydrofolate reductase-thymidylate synthase (Plasmodium falciparum K1) (P13922 whole entry, looked up): as the sequence (P13922 whole entry, looked up, stated change not applied) above
Chain of Bifunctional dihydrofolate reductase-thymidylate synthase (Plasmodium falciparum K1, UniProt P13922, C59R/I164L/N51I/S108N) (P13922 whole entry, looked up, stated change not applied): as above
Chain of Bifunctional dihydrofolate reductase-thymidylate synthase (Plasmodium falciparum K1, UniProt P13922, A16V/S108T) (P13922 whole entry, looked up, stated change not applied): as above

| Structure (SMILES) | Ki [1] [µM] | Ki [2] [µM] | IC50 (KB [3]) [µM] | Ki [4] [µM] | Safety ratio (BC [5]) | Safety ratio (KB [6]) | Safety ratio (Vero [7]) | Safety ratio (BC [8]) | Safety ratio (KB [9]) | Safety ratio (KB [10]) | Safety ratio (Vero [11]) | Safety ratio (Vero [12]) | Ratio [13] | Ratio [14] | Ratio [15] | Ki [16] [µM] | IC50 (BC [17]) [µM] | Ki [18] [µM] | IC50 (Vero [19]) [µM] | Ratio [20] |
| --- | --- | --- | --- | --- | --- | --- | --- | --- | --- | --- | --- | --- | --- | --- | --- | --- | --- | --- | --- | --- |
| Nc1nc(N)c(-c2ccccc2)c(CCCc2ccccc2)n1 | 0.0019 | 0.0011 | 150 | 0.0005 | 92.6 | 55.6 | >18.5 | 1191 | 714 | 17.4 | >5.8 | >238 | 3.8 | 2.2 | 9.4 | 0.0047 | 250 | – | – | – |
| NC1=NC(c2ccccc2)N(c2cccc(Cl)c2)C(N)=N1 (stereo unspecified) | 0.217 | 0.111 | 87 | 0.0117 | 672 | 348 | 1000 | 300 | 155 | 109 | 312 | 446 | 18.5 | 9.5 | 84.1 | 0.984 | 168 | 0.0105 | 250 | 0.9 |
| CC1(C)N=C(N)N=C(N)N1c1ccc(Cl)cc1 [CYCLOGUANIL] | 0.285 | 0.0314 | 41 | 0.0015 | >1.3 | 1.1 | > 1.3 | >1250 | 1025 | <0.4 | – | >1250 | 190 | 20.9 | 280 | 0.42 | > 50 | – | > 50 | 876 |
| CC1N=C(N)N=C(N)N1c1ccc(Cl)cc1 (stereo unspecified) | 1.58 | 0.134 | – | 0.0041 | – | – | – | – | – | – | – | – | 386 | 32.7 | 592 | 2.43 | – | – | – | 31 |
| Nc1nc(N)c(-c2cccc(Cl)c2)c(CCCc2ccccc2)n1 | 0.0022 | 0.002 | 1.6 | 0.0012 | 0.4 | 0.4 | 0.6 | 2.4 | 2.4 | 0.3 | 0.4 | 3.1 | 1.8 | 1.7 | 1.7 | 0.002 | 1.6 | – | 2.1 | – |
